From ChEMBL document CHEMBL5055631, “Antitumor properties of novel sesquiterpene lactone analogs as NFκB inhibitors that bind to the IKKβ ubiquitin-like domain (ULD)” (Eur J Med Chem, 2021)

Assays:
Type in all cases: functional
HCT-116 = assay: Anticancer activity against human HCT-116 cells assessed as cell growth inhibition incubated for 48 hrs by SRB method
Procedure, shortened: (§1)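 NCI-60 panel (DTP). Cells in RPMI 1640 with 5% FBS, 2 mM L-glutamine, seeded at 5,000–40,000 per well by doubling time and preincubated 24 h at 37 °C, 5% CO2. Time-zero plates TCA-fixed. DMSO stocks diluted in medium with gentamicin, tested at 100 μM, 10 μM, 1 μM, 0.1 μM and 10 nM for 48 h. Cells fixed with cold TCA, stained with SRB, absorbance read at 515 nm.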

UACC-62 = assay: Anticancer activity against human UACC-62 cells assessed as cell growth inhibition incubated for 48 hrs by SRB method
Procedure, shortened: (§2)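 NCI-60 panel, SRB assay. Cells grown in RPMI 1640 with 5% FBS and 2 mM L-glutamine, seeded at 5,000–40,000 cells/well depending on doubling time, and preincubated 24 h at 37 °C with 5% CO2. Time-zero plates were TCA-fixed. Compounds came from DMSO stocks and were tested at 100 μM, 10 μM, 1 μM, 0.1 μM and 10 nM for 48 h. Cells were fixed with cold TCA and stained with 0.4% SRB, and the dye was solubilized in 10 mM Tris base with A515 read.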

TK-10 = assay: Anticancer activity against human TK-10 cells assessed as cell growth inhibition incubated for 48 hrs by SRB method; procedure, shortened: as §2
CCRF-CEM = assay: Anticancer activity against human CCRF-CEM cells assessed as cell growth inhibition incubated for 48 hrs by sulforhodamine B assay
RPMI-8226 = assay: Anticancer activity against human RPMI-8226 cells assessed as cell growth inhibition incubated for 48 hrs by SRB method
SR = assay: Anticancer activity against human SR cells assessed as cell growth inhibition incubated for 48 hrs by SRB method; procedure, shortened: as §1
A549 = assay: Anticancer activity against human A549 cells assessed as cell growth inhibition incubated for 48 hrs by SRB method; procedure, shortened: as §1
EKVX = assay: Anticancer activity against human EKVX cells assessed as cell growth inhibition incubated for 48 hrs by SRB method; procedure, shortened: as §1
HOP-62 = assay: Anticancer activity against human HOP-62 cells assessed as cell growth inhibition incubated for 48 hrs by SRB method; procedure, shortened: as §1
MOLT-4 = assay: Anticancer activity against human MOLT-4 assessed as cell growth inhibition incubated for 48 hrs by SRB method
HOP-92 = assay: Anticancer activity against human HOP-92 cells assessed as cell growth inhibition incubated for 48 hrs by SRB method
K562 = assay: Anticancer activity against human K562 cells assessed as cell growth inhibition incubated for 48 hrs by SRB method
HL-60(TB) = assay: Anticancer activity against human HL-60(TB) cells assessed as cell growth inhibition incubated for 48 hrs by SRB method
NCI-H226 = assay: Anticancer activity against human NCI-H226 cells assessed as cell growth inhibition incubated for 48 hrs by SRB method; procedure, shortened: as §1
NCI-H23 = assay: Anticancer activity against human NCI-H23 cells assessed as cell growth inhibition incubated for 48 hrs by SRB method; procedure, shortened: as §1
NCI-H460 = assay: Anticancer activity against human NCI-H460 cells assessed as cell growth inhibition incubated for 48 hrs by SRB method; procedure, shortened: as §1
NCI-H522 = assay: Anticancer activity against human NCI-H522 cells assessed as cell growth inhibition incubated for 48 hrs by SRB method
COLO 205 = assay: Anticancer activity against human COLO 205 cells assessed as cell growth inhibition incubated for 48 hrs by SRB method
HCC 2998 = assay: Anticancer activity against human HCC 2998 cells assessed as cell growth inhibition incubated for 48 hrs by SRB method; procedure, shortened: as §1
HCT-15 = assay: Anticancer activity against human HCT-15 cells assessed as cell growth inhibition incubated for 48 hrs by SRB method; procedure, shortened: as §1
HT-29 = assay: Anticancer activity against human HT29 cells assessed as cell growth inhibition incubated for 48 hrs by SRB method; procedure, shortened: as §1
KM12 = assay: Anticancer activity against human KM12 cells assessed as cell growth inhibition incubated for 48 hrs by SRB method; procedure, shortened: as §1
SW-620 = assay: Anticancer activity against human SW-620 cells assessed as cell growth inhibition incubated for 48 hrs by SRB method
SF-268 = assay: Anticancer activity against human SF-268 cells assessed as cell growth inhibition incubated for 48 hrs by SRB method; procedure, shortened: as §1
SF-295 = assay: Anticancer activity against human SF-295 cells assessed as cell growth inhibition incubated for 48 hrs by SRB method; procedure, shortened: as §1
SF-539 = assay: Anticancer activity against human SF-539 cells assessed as cell growth inhibition incubated for 48 hrs by SRB method
SNB-19 = assay: Anticancer activity against human SNB-19 cells assessed as cell growth inhibition incubated for 48 hrs by SRB method; procedure, shortened: as §1
SNB-75 = assay: Anticancer activity against human SNB-75 cells assessed as cell growth inhibition incubated for 48 hrs by SRB method
U-251 = assay: Anticancer activity against human U-251 cells assessed as cell growth inhibition incubated for 48 hrs by SRB method; procedure, shortened: as §2
LOX IMVI = assay: Anticancer activity against human LOX IMVI cells assessed as cell growth inhibition incubated for 48 hrs by SRB method
Malme-3M = assay: Anticancer activity against human MALME-3M cells assessed as cell growth inhibition incubated for 48 hrs by SRB method
M14 = assay: Anticancer activity against human M14 cells assessed as cell growth inhibition incubated for 48 hrs by SRB method; procedure, shortened: as §1
MDA-MB-435 = assay: Anticancer activity against human MDA-MB-435 cells assessed as cell growth inhibition incubated for 48 hrs by SRB method; procedure, shortened: as §1
OVCAR-5 = assay: Anticancer activity against human OVCAR-5 cells assessed as cell growth inhibition incubated for 48 hrs by SRB method
OVCAR-8 = assay: Anticancer activity against human OVCAR-8 cells assessed as cell growth inhibition incubated for 48 hrs by SRB method; procedure, shortened: as §1
786-0 = assay: Anticancer activity against human 786-0 cells assessed as cell growth inhibition incubated for 48 hrs by SRB method; procedure, shortened: as §1
RXF 393 = assay: Anticancer activity against human RXF 393 cells assessed as cell growth inhibition incubated for 48 hrs by SRB method; procedure, shortened: as §1
PC-3 = assay: Anticancer activity against human PC-3 cells assessed as cell growth inhibition incubated for 48 hrs by SRB method; procedure, shortened: as §1
[1] = Anticancer activity against human HS 578T cells assessed as cell growth inhibition incubated for 48 hrs by SRB method
MDA-MB-468 = assay: Anticancer activity against human MDA-MB-468 cells assessed as cell growth inhibition incubated for 48 hrs by SRB method; procedure, shortened: as §1
SK-MEL-28 = assay: Anticancer activity against human SK-MEL-28 cells assessed as cell growth inhibition incubated for 48 hrs by SRB method; procedure, shortened: as §1
UACC-257 = assay: Anticancer activity against human UACC-257 assessed as cell growth inhibition incubated for 48 hrs by SRB method; procedure, shortened: as §2
IGROV-1 = assay: Anticancer activity against human IGROV-1 cells assessed as cell growth inhibition incubated for 48 hrs by SRB method; procedure, shortened: as §1
OVCAR-4 = assay: Anticancer activity against human OVCAR-4 cells assessed as cell growth inhibition incubated for 48 hrs by SRB method
NCI/ADR-RES = assay: Anticancer activity against human NCI/ADR-RES cells assessed as cell growth inhibition incubated for 48 hrs by SRB method; procedure, shortened: as §1
A498 = assay: Anticancer activity against human A498 cells assessed as cell growth inhibition incubated for 48 hrs by SRB method; procedure, shortened: as §1
ACHN = assay: Anticancer activity against human ACHN cells assessed as cell growth inhibition incubated for 48 hrs by SRB method; procedure, shortened: as §1
CAKI-1 = assay: Anticancer activity against human CAKI-1 cells assessed as cell growth inhibition incubated for 48 hrs by SRB method; procedure, shortened: as §1
UO-31 = assay: Anticancer activity against human UO-31 cells assessed as cell growth inhibition incubated for 48 hrs by SRB method
Procedure, shortened: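 NCI-60 panel, SRB assay. Time-zero plates were TCA-fixed. Compounds came from DMSO stocks and were tested at 100 μM, 10 μM, 1 μM, 0.1 μM and 10 nM for 48 h. Cells were fixed with cold TCA and stained with 0.4% SRB, and the dye was solubilized in 10 mM Tris base with A515 read.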

DU-145 = assay: Anticancer activity against human DU-145 cells assessed as cell growth inhibition incubated for 48 hrs by SRB method; procedure, shortened: as §1
MCF7 = assay: Anticancer activity against human MCF7 cells assessed as cell growth inhibition incubated for 48 hrs by SRB method; procedure, shortened: as §1
MDA-MB-231 = assay: Anticancer activity against human MDA-MB-231 cells assessed as cell growth inhibition incubated for 48 hrs by SRB method; procedure, shortened: as §1
BT-549 = assay: Anticancer activity against human BT-549 cells assessed as cell growth inhibition incubated for 48 hrs by SRB method; procedure, shortened: as §1
T47D = assay: Anticancer activity against human T47D cells assessed as cell growth inhibition incubated for 48 hrs by SRB method; procedure, shortened: as §1

C=C1C(=O)O[C@@H]2C3O[C@]3(C)CC/C=C(\C)CC[C@@H]12 (some centres undefined)
GI50 (HCT-116): 10 µM
GI50 (UACC-62): 3.48 µM
GI50 (TK-10): 10 µM

C=C1C(=O)O[C@H]2[C@H]1CC/C(COC(=O)NCCc1ccc(Br)cc1)=C\CC[C@@]1(C)O[C@@H]21
GI50 (CCRF-CEM): 0.27 µM
GI50 (RPMI-8226): 0.62 µM
GI50 (SR): 0.43 µM
GI50 (A549): 2.59 µM
GI50 (EKVX): 1.54 µM
GI50 (HOP-62): 1.99 µM
GI50 (MOLT-4): 1.69 µM
GI50 (HOP-92): 1.28 µM
GI50 (K562): 0.53 µM
GI50 (HL-60(TB)): 1.06 µM
GI50 (NCI-H226): 1.72 µM
GI50 (NCI-H23): 1.72 µM
GI50 (NCI-H460): 2.06 µM
GI50 (NCI-H522): 1.16 µM
GI50 (COLO 205): 1.82 µM
GI50 (HCC 2998): 1.71 µM
GI50 (HCT-116): 0.47 µM
GI50 (HCT-15): 1.01 µM
GI50 (HT-29): 1.32 µM
GI50 (KM12): 1.95 µM
GI50 (SW-620): 0.71 µM
GI50 (SF-268): 1.56 µM
GI50 (SF-295): 3.81 µM
GI50 (SF-539): 1.46 µM
GI50 (SNB-19): 1.39 µM
GI50 (SNB-75): 1.2 µM
GI50 (U-251): 1.4 µM
GI50 (LOX IMVI): 1.18 µM
GI50 (Malme-3M): 2.09 µM
GI50 (M14): 1.26 µM
GI50 (MDA-MB-435): 1.58 µM
GI50 (OVCAR-5): 0.98 µM
GI50 (OVCAR-8): 1.56 µM
GI50 (786-0): 1.49 µM
GI50 (RXF 393): 1.32 µM
GI50 (PC-3): 1.73 µM
GI50 [1]: 0.41 µM
GI50 (MDA-MB-468): 0.84 µM

C=C1C(=O)O[C@H]2[C@H]1CC/C(COC(=O)NCCc1cccc(OC)c1)=C\CC[C@@]1(C)O[C@@H]21
GI50 (CCRF-CEM): 0.34 µM
GI50 (RPMI-8226): 0.91 µM
GI50 (SR): 0.51 µM
GI50 (A549): 7.28 µM
GI50 (EKVX): 1.78 µM
GI50 (HOP-62): 4.39 µM
GI50 (MOLT-4): 2.09 µM
GI50 (HOP-92): 1.84 µM
GI50 (K562): 0.61 µM
GI50 (HL-60(TB)): 1.36 µM
GI50 (NCI-H226): 1.57 µM
GI50 (NCI-H23): 1.86 µM
GI50 (NCI-H460): 3.94 µM
GI50 (NCI-H522): 1.02 µM
GI50 (COLO 205): 1.55 µM
GI50 (HCC 2998): 1.68 µM
GI50 (HCT-116): 0.71 µM
GI50 (HCT-15): 1.02 µM
GI50 (HT-29): 1.14 µM
GI50 (KM12): 4.27 µM
GI50 (SW-620): 0.52 µM
GI50 (SF-268): 1.78 µM
GI50 (SF-295): 7.26 µM
GI50 (SF-539): 1.49 µM
GI50 (SNB-19): 1.43 µM
GI50 (SNB-75): 1.47 µM
GI50 (LOX IMVI): 1.34 µM
GI50 (Malme-3M): 1.84 µM
GI50 (M14): 1.29 µM
GI50 (MDA-MB-435): 1.58 µM
GI50 (SK-MEL-28): 1.73 µM
GI50 (UACC-257): 1.99 µM
GI50 (UACC-62): 6.23 µM
GI50 (IGROV-1): 1.53 µM
GI50 (OVCAR-4): 1.26 µM
GI50 (OVCAR-5): 0.99 µM
GI50 (OVCAR-8): 1.78 µM
GI50 (NCI/ADR-RES): 2.25 µM
GI50 (786-0): 2.26 µM
GI50 (A498): 2.95 µM
GI50 (ACHN): 1.37 µM
GI50 (CAKI-1): 2.35 µM
GI50 (RXF 393): 1.12 µM
GI50 (TK-10): 1.19 µM
GI50 (UO-31): 0.67 µM
GI50 (PC-3): 1.61 µM
GI50 (DU-145): 1.39 µM
GI50 (MCF7): 2.3 µM
GI50 (MDA-MB-231): 0.89 µM
GI50 [1]: 0.49 µM
GI50 (BT-549): 1.56 µM
GI50 (T47D): 3.43 µM
GI50 (MDA-MB-468): 0.85 µM
